Source: PubChem
AI-2 QS modul = Vibrio harveyi AI-2 quorum sensing modulators, primary screen, JMH597 strain, luminescence/OD600 ratio; Vibrio harveyi JMH597 AI-2 luminescence/OD600 ratio, 9 h; active compounds read low; strain lacks LuxN and CqsS sensors; 0 = neutral-control median; activity change, % at 7.5 µM; 300,000 compounds, 0.4% hits; AID 2094, 2009; in the data active = activity change below about -75%, passing the limit was not always enough; inconclusive = no clear call, values can overlap the other calls;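 note: luminescence divided by OD600 gain over 9 h not by final OD600 alone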
MC4R antagonist = MC4R antagonists of cAMP signaling, primary screen, cell-based, TR-FRET, antagonist arm of biased-ligand search. Melanocortin receptor 4 (Homo sapiens), P32245. MC4R-expressing cells, MTII-stimulated cAMP, LANCE TR-FRET. inhibition, % at 6.5 µM. 360,000 compounds, 0.48% hits. AID 540295, 2011;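 active = inhibition above its plate's cutoff, the mean of tested wells on that plate plus 3 SD, cut at about 29% in these data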
Target sequence (P32245 whole entry, looked up): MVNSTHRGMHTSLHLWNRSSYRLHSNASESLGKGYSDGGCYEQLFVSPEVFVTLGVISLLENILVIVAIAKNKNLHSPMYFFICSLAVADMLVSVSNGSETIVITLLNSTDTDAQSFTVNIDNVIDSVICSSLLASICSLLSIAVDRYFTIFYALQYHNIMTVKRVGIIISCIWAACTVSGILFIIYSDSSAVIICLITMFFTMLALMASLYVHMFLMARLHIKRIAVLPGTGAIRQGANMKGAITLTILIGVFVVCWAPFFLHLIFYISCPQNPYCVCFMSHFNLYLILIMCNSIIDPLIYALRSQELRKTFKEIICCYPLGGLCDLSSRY
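Material: U2OS-MC4R stable cell line | Reagent: Melanotan II challenge after compound preincubation | Doses: One concentration, 6.5 µM nominal | Incubation: 30-min compound preincubation, 1-h Melanotan II challenge, 1-h detection, room temperature | Signal: TR-FRET cAMP assay | Replicates: One well per compound, no replicates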
MC4R ag barr = MC4R agonists recruiting beta-arrestin, primary screen, cell-based, luminescence, agonist arm of biased-ligand search | activation, % at 8.9 µM | U2OS MC4R beta-arrestin complementation; percent of melanotan II response, DMSO zero | Melanocortin receptor 4 (Homo sapiens), P32245 | 360,000 compounds, 0.98% hits;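 active = activation above a per-plate cutoff, the mean activation of sample wells on that plate plus 3 SD, cut at about 8% in these data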
NTR1 ag = agonists of human NTR1, primary screen, imaging, U2OS cells, beta-arrestin-GFP, high content | Neurotensin receptor type 1 (Homo sapiens), P30989 | NTR1-U2OS beta-arrestin-GFP spot imaging, agonist mode | activation, % at 20 µM | 330,000 compounds, 0.17% hits;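 active = activation at or above 40% of the spot to cytoplasm intensity ratio, with at least 20 cells analyzed; inconclusive = wells under 20 cells, flagged as cytotoxic or low count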
Each line names hits and unclear results; the compound was inactive in the other large screens. Rows were chosen to be rich in hits. Some 1.8% of all compounds tested hit in one or more screens of this group.

CCCn1c(SCC(=O)c2cc(C)n(C3CC3)c2C)n[nH]c1=O	none (no result: AI-2 QS modul)
O=C(CSc1n[nH]c(-c2ccc(Br)cc2)n1)NC1CCCC1	none (no result: AI-2 QS modul)
COc1cccc(NC(=O)COC(=O)C2C3CC4OC(=O)C2C4C3)c1 (stereo not given)	none
C=CCc1cccc2cc(C(=O)OCC(=O)c3ccccc3)c(=O)oc12	MC4R ag barr 9.5
O=C(CBr)c1ccc([N+](=O)[O-])c(CS(=O)(=O)c2ccc(Cl)cc2)c1	MC4R antagonist 34
Cc1cc(Cl)ccc1OC(C)C(=O)NCCCCc1ccccc1 (stereo not given)	MC4R ag barr 9.0
O=C(c1ccc(Br)cc1)c1cn[nH]c1-c1ccccc1O	AI-2 QS modul -81
COc1ccc(C(=O)c2cn[nH]c2-c2ccc(C)cc2O)cc1	AI-2 QS modul -86
CCOC(=O)N1CCN(C(=O)c2ccc3c(c2)N(Cc2cc(C)ccc2C)C(=O)c2ccccc2S3=O)CC1 (stereo not given)	none
CC(=O)c1ccc(S(=O)(=O)N2CCN(CCOc3ccccc3)CC2)cc1	none (no result: AI-2 QS modul)
Cc1cc(NC(=O)/C(C#N)=C/c2ccc(-c3cccc(C(F)(F)F)c3)o2)n(-c2ccccc2)n1	none
Clc1ccc(C=Cc2ccccn2)c(Cl)c1	none (no result: AI-2 QS modul, NTR1 ag)
O=C(CO/N=C/c1ccc(Cl)cc1Cl)NNC(=O)c1ccc(Cl)cc1Cl	AI-2 QS modul -88
COc1ccc(NC(=O)CSc2nc(SC)ns2)cc1	none
O=C(O)c1ccccc1C(=O)Nc1cc(-c2ccccc2)[nH]n1	none
Cc1c(C(=O)NC2CCCCC2C)oc2ccccc12 (stereo not given)	none
O=C(Nc1ccncc1)c1cc(-c2cccc(Br)c2)nc2ccccc12	MC4R ag barr 21.6
CN(C)C(=O)c1cccc(-c2cnc3c(NC=O)cc(-c4ccc(N(C)C)cc4)cn23)c1	MC4R ag barr 8.6 (no result: AI-2 QS modul, NTR1 ag)
Cc1ccc(NC(=O)CCC(=O)c2ccccc2)cc1	none (no result: AI-2 QS modul, NTR1 ag)
O=C(Cc1cccc(NC(=O)C2CCCN(C(=O)C3CCC3)C2)c1)Nc1ccc(C(=O)N2CCCCC2)cc1 (stereo not given)	none (no result: AI-2 QS modul, NTR1 ag)
CCOc1ccc(CNC(=O)CN2C(=O)C(c3ccccc3)Oc3cccnc32)cc1 (stereo not given)	none
COc1cccc(-c2sc3ccc(OC)cc3c2-c2ccc(OCCN3CCCC3)cc2)c1	MC4R ag barr 27 (no result: AI-2 QS modul)
O=C(CN1C(=O)NC2(CCCCCC2)C1=O)N1CCN(c2ccccc2)CC1	none (no result: AI-2 QS modul)
CN1OCC(S(=O)(=O)c2ccccc2)C1c1ccccc1 (stereo not given)	none
COc1ccc(N2CCN(C(=O)NCc3ccc(OC)c(OC)c3)CC2)cc1	none
COc1ccc(C2CC(c3ccc4ccccc4c3)=NN2C(=O)CNC2CCCCC2)cc1 (stereo not given)	MC4R ag barr 8.5
COc1ccccc1NC(=O)CSc1nc(=O)n2cc(C)ccc2n1	none
Cc1ccc(CNC(=O)CSc2nc3n[nH]c(C)c3c(=N)n2-c2cccc(C)c2)cc1	none
O=C(CN1CCC(Cc2ccccc2)CC1)NC(=O)NC1CCCCC1	none
Cc1cc(CSc2ccccc2)ccc1NC(=O)c1ccc(C)c([N+](=O)[O-])c1	none
O=C(COc1cccc(C(F)(F)F)c1)Nc1ccc(S(=O)(=O)N2CCCCC2)cc1	none
CC(=O)c1ccc(NC(=O)CCNC(=O)c2ccc(Cl)cc2)cc1	none
CS(=O)(=O)c1ccc2nc(NC(=O)CCC(=O)c3cccs3)sc2c1	AI-2 QS modul -95.7
Cc1ccccc1Oc1cc(-n2ncc(Cl)c(Cl)c2=O)ncn1	MC4R antagonist 51 (no result: AI-2 QS modul, NTR1 ag)
Cn1cc(Cl)c(C(=O)Nc2cnn(Cc3ccc(F)cc3)c2)n1	AI-2 QS modul -81
Cc1c(CCOC(=O)C23CC4CC(CC(C)(C4)C2)C3)sc[n+]1CC(=O)c1ccccc1	MC4R ag barr 9.3
O=C(Nc1cccc(-c2nc3ccccc3[nH]2)c1)c1cccc(NC(=O)c2ccco2)c1	NTR1 ag 41
Cc1cc(NC(=O)CSc2nnc(-c3c[nH]c4ccccc34)n2-c2ccc(Cl)cc2)no1	MC4R ag barr 12
COc1cccc(CN2CCC(n3nccc3NC(=O)CCCc3ccccc3)CC2)c1	AI-2 QS modul -81
Cc1cc(Cl)ccc1OCC(=O)N[C@@H](Cc1ccccc1)c1nc2ccccc2[nH]1	MC4R ag barr 13
COc1cc(NC(=O)c2cc(-c3cccnc3)nc3ccc(Br)cc23)cc(OC)c1	MC4R ag barr 8.2
